According to ChEMBL document CHEMBL4680130, “Substituted 4-phenylthiazoles: Development of potent and selective A, A and dual A/A adenosine receptor antagonists” (Eur J Med Chem, 2020):

Experiments:
Adenosine receptor A1 [1] = biological target: T1, Adenosine receptor A1 (Rattus norvegicus, UniProt P25099); assay: Displacement of [3H]CCPA from adenosine receptor A1 in rat brain cortex membranes incubated for 90 mins by radioligand competition assay; assay type: cell membranes, Cell membrane
T1 sequence (P25099 whole entry): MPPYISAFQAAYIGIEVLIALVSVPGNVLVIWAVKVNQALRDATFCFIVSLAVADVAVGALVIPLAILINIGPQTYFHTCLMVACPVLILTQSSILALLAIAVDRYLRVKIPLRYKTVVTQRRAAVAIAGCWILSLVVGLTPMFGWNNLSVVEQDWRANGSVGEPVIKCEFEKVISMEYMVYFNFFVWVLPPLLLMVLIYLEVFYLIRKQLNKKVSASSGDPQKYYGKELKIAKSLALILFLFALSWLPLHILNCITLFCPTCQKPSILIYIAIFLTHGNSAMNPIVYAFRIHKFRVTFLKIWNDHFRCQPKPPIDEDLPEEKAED

Adenosine receptor A1 [2] = biological target: T1, Adenosine receptor A1; assay: Displacement of [3H]CCPA from rat adenosine receptor A1 by radioligand competition assay
How it was run: (§1)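 A1 competition binding with [3H]CCPA, 0.5 nM. Membranes: CHO cells expressing human A1, or rat brain cortex. Membranes preincubated 20 min with adenosine deaminase (2 U/mL per mg protein). Incubation 90 min at rt in 50 mM Tris-HCl pH 7.4 with 2.5% final DMSO. Nonspecific binding defined by 10 µM 2-chloroadenosine. GF/B filtration, scintillation counting.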

Adenosine receptor A2b [3] = biological target: T2, Adenosine receptor A2b (Homo sapiens, UniProt P29275); assay: Displacement of [3H]PSB-603 from human adenosine receptor A2B expressed in CHO cell membranes incubated for 75 mins by radioligand competition assay; parameters: species or system Cell membrane
T2 sequence (P29275 whole entry): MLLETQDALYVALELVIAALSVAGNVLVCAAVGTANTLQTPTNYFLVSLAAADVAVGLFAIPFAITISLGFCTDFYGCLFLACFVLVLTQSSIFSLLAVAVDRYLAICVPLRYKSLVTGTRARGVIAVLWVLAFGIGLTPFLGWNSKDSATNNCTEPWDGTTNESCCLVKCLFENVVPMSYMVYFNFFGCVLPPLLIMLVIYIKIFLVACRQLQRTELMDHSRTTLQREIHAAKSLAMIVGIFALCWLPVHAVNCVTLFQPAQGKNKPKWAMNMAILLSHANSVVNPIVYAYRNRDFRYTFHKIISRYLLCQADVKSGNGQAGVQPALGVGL

Adenosine receptor A1 [4] = biological target: T1, Adenosine receptor A1; assay: Displacement of [3H]DPCPX from rat brain cortical membrane A1AR in presence of 100 uM of GTP by scintillation counting analysis; assay type: cell membranes, Cortex, Cell membrane
Adenosine receptor A1 [5] = biological target: T3, Adenosine receptor A1 (Homo sapiens, UniProt P30542); assay: Displacement of [3H]CCPA from human adenosine receptor A1 expressed in CHO cell membranes incubated for 90 mins by radioligand competition assay; parameters: species or system Cell membrane
T3 sequence (P30542 whole entry): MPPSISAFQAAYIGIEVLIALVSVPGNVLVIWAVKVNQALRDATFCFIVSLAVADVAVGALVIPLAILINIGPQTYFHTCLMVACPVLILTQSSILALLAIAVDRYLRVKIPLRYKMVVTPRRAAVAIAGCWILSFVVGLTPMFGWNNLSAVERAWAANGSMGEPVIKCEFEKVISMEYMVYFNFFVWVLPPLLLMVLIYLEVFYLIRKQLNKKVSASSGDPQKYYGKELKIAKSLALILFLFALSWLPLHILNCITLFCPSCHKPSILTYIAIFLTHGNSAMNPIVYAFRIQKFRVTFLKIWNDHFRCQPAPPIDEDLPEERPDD

Adenosine receptor A1 [6] = biological target: T1, Adenosine receptor A1; assay: Displacement of [3H]DPCPX from rat brain cortical membrane A1AR in absence of GTP by scintillation counting analysis; assay type: cell membranes, Cortex, Cell membrane
Adenosine receptor A1 [7] = biological target: T1, Adenosine receptor A1; assay: Displacement of [3H]DPCPX from rat adenosine receptor A1 by radioligand competition assay
How it was run: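 Rat brain cortical membranes, [3H]DPCPX 0.4 nM. Nonspecific binding defined by 10 μM DPCPX. Curves run with and without 100 μM GTP. Incubation 90 min at rt in 50 mM Tris-HCl pH 7.4, after 20 min adenosine deaminase preincubation. Filtration, then scintillation counting. GTP shift is the IC50 with GTP divided by the IC50 without GTP.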

Adenosine receptor A2a [8] = biological target: T4, Adenosine receptor A2a (Homo sapiens, UniProt P29274); assay: Displacement of [3H]MSX2 from human adenosine receptor A2A expressed in HEK293 cell membranes incubated for 30 mins by radioligand competition assay; parameters: species or system Cell membrane
Adenosine receptor A3 [9] = biological target: T5, Adenosine receptor A3 (Homo sapiens, UniProt P0DMS8); assay: Displacement of [3H]PSB-11 from human adenosine receptor A3 expressed in CHO cell membranes incubated for 60 mins by radioligand competition assay; parameters: species or system Cell membrane
T5 sequence (P0DMS8 whole entry): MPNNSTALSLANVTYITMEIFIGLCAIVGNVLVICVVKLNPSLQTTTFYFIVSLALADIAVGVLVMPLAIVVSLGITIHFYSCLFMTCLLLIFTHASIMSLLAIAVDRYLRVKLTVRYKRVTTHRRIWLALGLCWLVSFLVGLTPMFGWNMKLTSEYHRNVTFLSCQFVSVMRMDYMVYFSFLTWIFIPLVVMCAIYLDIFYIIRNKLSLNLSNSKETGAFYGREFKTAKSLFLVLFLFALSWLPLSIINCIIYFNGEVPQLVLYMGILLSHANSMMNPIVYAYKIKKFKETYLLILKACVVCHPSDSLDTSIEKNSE

Adenosine receptor A2a [10] = biological target: Adenosine receptor A2a (Rattus norvegicus, UniProt P30543); assay: Displacement of [3H]MSX2 from adenosine receptor A2A in rat brain striatum membranes incubated for 30 mins by radioligand competition assay; assay type: cell membranes, Cell membrane
[11] = biological target: T6, Adenosine receptor A2b (Homo sapiens) (UniProt P29275); assay: Displacement of [3H]PSB-603 from human adenosine receptor A2B expressed in CHO cell membranes at 0.1 uM incubated for 75 mins by radioligand competition assay relative to control; details: Cell membrane
T6 sequence (whole entry): T2 sequence (P29275 whole entry)
How it was run: (§2)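 CHO membranes expressing human or rat A2B, [3H]PSB-603 0.3 nM. Nonspecific binding defined by 10 µM DPCPX. Preincubated 20 min with adenosine deaminase, then 75 min at rt in Tris-HCl pH 7.4 with 2.5% DMSO. Filters washed with ice-cold 50 mM Tris-HCl containing 0.1% BSA; scintillation counting.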

[12] = biological target: T7, Adenosine receptor A1 (Rattus norvegicus) (UniProt P25099); assay: Displacement of [3H]CCPA from adenosine receptor A1 in rat brain cortex membranes at 0.1 uM incubated for 90 mins by radioligand competition assay; details: Cell membrane, filed as antagonist; how it was run: as §1
T7 sequence (whole entry): T1 sequence (P25099 whole entry)

[13] = biological target: T8, Adenosine receptor A3 (Homo sapiens) (UniProt P0DMS8); assay: Displacement of [3H]PSB-11 from human adenosine receptor A3 expressed in CHO cell membranes at 0.1 uM incubated for 60 mins by radioligand competition assay; details: Cell membrane, dose 1 µM, in the assay text read “1 uM” for “0.1 uM”
T8 sequence (whole entry): T5 sequence (P0DMS8 whole entry)
How it was run: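 CHO membranes expressing human A3, [3H]PSB-11 0.5 nM. Nonspecific binding defined by 100 µM R-PIA. Adenosine deaminase preincubation 20 min, then 60 min at rt in 50 mM Tris-HCl pH 7.4 with 2.5% DMSO. Filtered on GF/B, scintillation counted.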

[14] = biological target: Adenosine receptor A2a (Rattus norvegicus) (UniProt P30543); assay: Displacement of [3H]MSX2 from adenosine receptor A2A in rat brain striatum membranes at 0.1 uM incubated for 30 mins by radioligand competition assay relative to control; details: Cell membrane
How it was run: (§3)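 A2A binding, [3H]MSX-2 1.0 nM. Membranes: rat brain striatum, or HEK293 cells expressing human A2A. Adenosine deaminase preincubation 20 min, then 30 min at rt in 50 mM Tris-HCl pH 7.4 with 2.5% DMSO. Nonspecific binding defined by 50 µM NECA. GF/B filtration, scintillation counting. Single-concentration percent inhibition, ≥3 experiments in duplicate or triplicate.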

Adenosine receptor A2a [15] = biological target: T4, Adenosine receptor A2a; assay: Displacement of [3H]MSX2 from human adenosine receptor A2A expressed in HEK293 cell membranes at 0.1 uM incubated for 30 mins by radioligand competition assay relative to control; details: Cell membrane, in the assay text read “at 1 uM” for “at 0.1 uM”; how it was run: as §3
Adenosine receptor A3 [16] = biological target: T9, Adenosine receptor A3 (Rattus norvegicus, UniProt P28647); assay: Displacement of [3H]NECA from rat adenosine receptor A3 expressed in CHO cell membranes incubated for 60 mins by radioligand competition assay; parameters: species or system Cell membrane
T9 sequence (P28647 whole entry): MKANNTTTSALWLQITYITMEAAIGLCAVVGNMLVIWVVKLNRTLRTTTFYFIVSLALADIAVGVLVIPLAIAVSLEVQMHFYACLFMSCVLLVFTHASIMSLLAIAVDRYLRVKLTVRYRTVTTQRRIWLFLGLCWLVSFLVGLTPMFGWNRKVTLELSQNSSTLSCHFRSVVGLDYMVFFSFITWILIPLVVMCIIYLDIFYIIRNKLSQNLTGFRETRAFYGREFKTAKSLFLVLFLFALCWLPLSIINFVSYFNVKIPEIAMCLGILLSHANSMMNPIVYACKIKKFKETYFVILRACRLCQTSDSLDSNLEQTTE

[17] = biological target: T10, Adenosine receptor A3 (Rattus norvegicus) (UniProt P28647); assay: Displacement of [3H]NECA from rat adenosine receptor A3 expressed in CHO cell membranes at 0.1 uM incubated for 60 mins by radioligand competition assay relative to control; details: Cell membrane
T10 sequence (whole entry): T9 sequence (P28647 whole entry)
How it was run: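 CHO membranes expressing rat A3, [3H]NECA 10 nM. Nonspecific binding defined by 100 µM R-PIA. Preincubated 20 min with adenosine deaminase, then 60 min at rt in 50 mM Tris-HCl pH 7.4 with 2.5% DMSO. GF/B filtration, scintillation counting.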

Adenosine receptor A2b [18] = biological target: T11, Adenosine receptor A2b (Rattus norvegicus, UniProt P29276); assay: Displacement of [3H]PSB-603 from rat adenosine receptor A2B expressed in CHO cell membranes incubated for 75 mins by radioligand competition assay; parameters: species or system Cell membrane; how it was run: as §2
T11 sequence (P29276 whole entry): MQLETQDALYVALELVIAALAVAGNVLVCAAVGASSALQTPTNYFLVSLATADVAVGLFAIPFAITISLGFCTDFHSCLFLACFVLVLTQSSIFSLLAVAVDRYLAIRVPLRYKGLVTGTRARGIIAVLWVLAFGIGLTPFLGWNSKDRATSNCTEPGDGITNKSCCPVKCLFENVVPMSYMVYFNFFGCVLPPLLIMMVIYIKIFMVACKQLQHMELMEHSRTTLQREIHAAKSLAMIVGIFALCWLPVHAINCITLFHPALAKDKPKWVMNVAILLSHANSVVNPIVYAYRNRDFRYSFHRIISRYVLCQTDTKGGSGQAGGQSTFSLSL

T4 sequence (P29274 whole entry): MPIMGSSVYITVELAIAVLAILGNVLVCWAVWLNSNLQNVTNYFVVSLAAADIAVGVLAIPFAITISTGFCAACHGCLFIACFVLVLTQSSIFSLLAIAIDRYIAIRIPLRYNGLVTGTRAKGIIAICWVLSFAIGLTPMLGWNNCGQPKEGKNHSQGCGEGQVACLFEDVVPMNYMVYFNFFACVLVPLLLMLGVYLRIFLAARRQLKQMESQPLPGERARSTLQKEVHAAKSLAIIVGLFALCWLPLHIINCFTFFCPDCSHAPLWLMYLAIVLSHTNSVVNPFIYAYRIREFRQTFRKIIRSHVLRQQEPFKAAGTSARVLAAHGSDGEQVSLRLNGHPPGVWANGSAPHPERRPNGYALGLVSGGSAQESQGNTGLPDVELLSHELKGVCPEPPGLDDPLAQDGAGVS
Chain of Adenosine receptor A2a (Rattus norvegicus) (P30543 whole entry): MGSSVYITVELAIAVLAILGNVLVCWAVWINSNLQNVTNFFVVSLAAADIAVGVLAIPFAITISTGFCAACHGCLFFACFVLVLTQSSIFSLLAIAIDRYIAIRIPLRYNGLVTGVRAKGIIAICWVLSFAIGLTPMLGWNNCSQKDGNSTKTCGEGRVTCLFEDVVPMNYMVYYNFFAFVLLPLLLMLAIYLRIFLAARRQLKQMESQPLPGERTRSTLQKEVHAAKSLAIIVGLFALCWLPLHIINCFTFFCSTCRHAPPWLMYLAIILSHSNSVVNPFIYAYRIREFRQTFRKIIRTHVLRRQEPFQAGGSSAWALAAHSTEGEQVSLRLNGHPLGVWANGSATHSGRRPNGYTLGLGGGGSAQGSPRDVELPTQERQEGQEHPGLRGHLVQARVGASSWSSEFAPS
Chain of Adenosine receptor A2a (Rattus norvegicus, UniProt P30543) (P30543 whole entry): as above

| Structure (SMILES) | Ki (Adenosine receptor A1 [1]) | Ki (Adenosine receptor A1 [2]) | Ki (Adenosine receptor A2b [3]) | IC50 (Adenosine receptor A1 [4]) | Ki (Adenosine receptor A1 [5]) | IC50 (Adenosine receptor A1 [6]) | Ki (Adenosine receptor A1 [7]) | Ki (Adenosine receptor A2a [8]) | Ki (Adenosine receptor A3 [9]) | Ki (Adenosine receptor A2a [10]) | inhibition [11] | inhibition [12] | inhibition [13] | inhibition [14] | inhibition (Adenosine receptor A2a [15]) | Ki (Adenosine receptor A3 [16]) | inhibition [17] | Ki (Adenosine receptor A2b [18]) |
| --- | --- | --- | --- | --- | --- | --- | --- | --- | --- | --- | --- | --- | --- | --- | --- | --- | --- | --- |
| O=C(Nc1nc(-c2ccccc2)c(C(=O)c2ccc(F)cc2F)s1)c1ccccc1 | 2.79 nM | 2.79 nM | > 100 nM | 3.14 nM | 55.3 nM | 3.15 nM | 2.93 nM | 77.7 nM | 67.8 nM | > 1000 nM |  |  |  |  |  |  |  |  |
| COc1ccc(C(=O)Nc2nc(-c3ccccc3)c(C(=O)c3ccc(F)cc3F)s2)cc1 |  |  | > 100 nM |  | > 1000 nM |  |  | > 1000 nM | > 1000 nM | > 1000 nM | 0% | 54% | 24% | 16% | 14% |  |  |  |
| Cc1ccc(C(=O)c2sc(NC(=O)c3ccco3)nc2-c2ccccc2)cc1 | 0.348 nM | 0.348 nM | > 100 nM | 0.084 nM | 7.57 nM | 0.067 nM | 0.0628 nM | > 1000 nM | 42.2 nM | 1210 nM | 2% |  |  |  |  |  |  |  |
| O=C(Nc1nc(-c2ccccc2)c(-c2nc3ccccc3c(=O)n2-c2ccc(Cl)cc2)s1)c1ccccc1 | > 1000 nM |  | > 100 nM |  | > 1000 nM |  |  | > 1000 nM | 83.3 nM | > 1000 nM | 12% | 16% |  | 7% |  | > 10000 nM | 22% |  |
| COc1ccc(C(=O)Nc2nc(-c3ccccc3)c(C(=O)c3ccc(Cl)cc3)s2)cc1 | 1.01 nM |  | > 100 nM |  | 32.3 nM |  |  | > 1000 nM | > 1000 nM | > 1000 nM |  |  |  | 12% |  | > 10000 nM |  | > 100 nM |
| COc1ccc(C(=O)Nc2nc(-c3ccccc3)c(-c3nc4ccccc4c(=O)n3-c3ccc(C)cc3)s2)cc1 | > 1000 nM |  | > 100 nM |  | > 1000 nM |  |  | > 1000 nM | 27.8 nM | > 1000 nM | 2% | 25% |  | 15% |  | > 10000 nM | 15% |  |
| O=C(Nc1nc(-c2ccccc2)c(C(=O)c2ccc(Cl)cc2)s1)c1ccccc1 | 0.939 nM | 0.939 nM | > 100 nM | 0.0981 nM | 24.4 nM | 0.0929 nM | 0.0867 nM | 39.1 nM | 428 nM | 1670 nM |  |  |  |  |  |  |  |  |
